In ChEMBL document CHEMBL1137433, “Synthesis and antibacterial evaluation of ureides of Baylis-Hillman derivatives” (2006):
Values after ≈ are worked out from the molar mass of the structure shown.

Assays:
Type in all cases: functional
[1] = tested on: Pseudomonas aeruginosa; assay: Antibacterial activity against Pseudomonas aeruginosa
Method in brief: (§1)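 Broth microdilution MIC in Mueller Hinton broth, 96-well plates. Strains from departmental collection, kept on nutrient agar slants at 37 °C, purity checked before testing. Starting inoculum 1–5 · 10³ cells/ml. Plates incubated 24 h at 37 °C in a moist chamber, then absorbance read at 492 nm. MIC taken as 90% growth inhibition relative to growth control.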

[2] = tested on: Staphylococcus aureus; assay: Antibacterial activity against Staphylococcus aureus; method in brief: as §1
[3] = tested on: Enterococcus faecalis; assay: Antibacterial activity against Streptococcus faecalis; method in brief: as §1
[4] = tested on: Escherichia coli; assay: Antibacterial activity against Escherichia coli; method in brief: as §1
[5] = tested on: Klebsiella pneumoniae; assay: Antibacterial activity against Klebsiella pneumoniae; method in brief: as §1

Compound | MIC [1] [µg/mL] | MIC [2] [µg/mL] | MIC [3] [µg/mL] | MIC [4] [µg/mL] | MIC [5] [µg/mL]
CCOc1ccc(NC(=O)N(Cc2ccccc2)CC(C#N)C(O)c2ccccc2Cl)cc1 (stereo not given) | > 50 | > 50 | > 50 | > 50 | > 50
N#C/C(=C/c1cccs1)CNC(=O)Nc1ccc(Cl)cc1 | > 50 | > 50 | > 50 | > 50 | > 50
N=c1c(Cc2cccs2)c[nH]c(=O)n1-c1ccc(Cl)cc1 | > 50 | > 50 | > 50 | > 50 | > 50
CCn1cc(C(=O)O)c(=O)c2cc(F)c(N3CCNCC3)cc21 [NORFLOXACIN] | 0.78 (≈ 2.44 µM) | 0.3 (≈ 0.939 µM) | 0.78 (≈ 2.44 µM) | 0.36 (≈ 1.13 µM) | 0.36 (≈ 1.13 µM)
Cc1ccc(-n2c(=O)[nH]cc(Cc3ccccc3Cl)c2=N)cc1Cl | 50 (≈ 139 µM) | 50 (≈ 139 µM) | 50 (≈ 139 µM) | 50 (≈ 139 µM) | > 50
COC(c1ccccc1)C(C#N)CN(Cc1ccccc1)C(=O)Nc1ccc(Cl)c(Cl)c1 (stereo not given) | 50 (≈ 107 µM) | 3.12 (≈ 6.66 µM) | 6.25 (≈ 13.3 µM) | 3.12 (≈ 6.66 µM) | 3.12 (≈ 6.66 µM)
N=c1c(Cc2ccccc2Cl)c[nH]c(=O)n1-c1ccc(Cl)cc1Cl | > 50 | > 50 | > 50 | > 50 | 50 (≈ 131 µM)
N=c1c(Cc2cccs2)c[nH]c(=O)n1-c1ccc(Cl)cc1Cl | > 50 | > 50 | > 50 | 50 (≈ 142 µM) | > 50
N#C/C(=C/c1cccs1)CNC(=O)Nc1ccc(Cl)cc1Cl | > 50 | > 50 | > 50 | > 50 | > 50
N#C/C(=C/c1ccccc1Cl)CNC(=O)Nc1ccc(Cl)cc1Cl | > 50 | > 50 | > 50 | > 50 | > 50
N#C/C(=C/c1ccccc1Cl)CNC(=O)Nc1ccc(Cl)c(Cl)c1 | > 50 | > 50 | > 50 | 1.56 (≈ 4.1 µM) | > 50
N=c1c(Cc2ccc(Cl)c(Cl)c2)c[nH]c(=O)n1-c1ccc(Cl)cc1 | > 50 | > 50 | > 50 | > 50 | > 50
N#C/C(=C/c1ccccc1)CNC(=O)Nc1ccc(Cl)cc1Cl | > 50 | > 50 | > 50 | 50 (≈ 144 µM) | > 50
N#C/C(=C/c1ccccc1)CNC(=O)Nc1ccc(Cl)c(Cl)c1 | > 50 | > 50 | > 50 | > 50 | > 50
N=c1c(Cc2ccccc2Cl)c[nH]c(=O)n1-c1ccc(Cl)c(Cl)c1 | > 50 | > 50 | 50 (≈ 131 µM) | 50 (≈ 131 µM) | > 50
N=c1c(Cc2ccccc2)c[nH]c(=O)n1-c1ccc(Cl)c(Cl)c1 | 50 (≈ 144 µM) | 50 (≈ 144 µM) | 50 (≈ 144 µM) | 50 (≈ 144 µM) | 50 (≈ 144 µM)
N=c1c(Cc2ccccc2)c[nH]c(=O)n1-c1ccc(Cl)cc1Cl | 50 (≈ 144 µM) | 50 (≈ 144 µM) | 25 (≈ 72.2 µM) | 50 (≈ 144 µM) | 50 (≈ 144 µM)
Nc1c(Cc2ccccc2)cnc(=S)n1-c1ccccc1 | > 50 | > 50 | > 50 | > 50 | > 50
N#CC(CN(Cc1ccccc1)C(=O)Nc1ccc(Cl)c(Cl)c1)C(O)c1ccccc1 (stereo not given) | > 50 | > 50 | > 50 | > 50 | > 50
N#C/C(=C/c1ccccc1Cl)CNC(=S)Nc1ccccc1 | > 50 | > 50 | > 50 | > 50 | > 50
